# The list is not random: actives were taken first. Their share in the collection is about 2.3%.
# TAAR1 agonist – human TAAR1 agonists, primary screen, Fluo-8 calcium fluorescence, CHO RD-HGA16 cells; Trace amine-associated receptor 1 (Homo sapiens), Q96RJ0; vehicle wells 0%, saturating PEA agonist 100%; activation, % at 3 µM; 360,000 compounds, 0.99% hits; AID 624467, 2012;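 active = activation above the mean activation of all test compounds in the run plus 3 SD, cut at about 38% in these data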
# Target sequence (Q96RJ0 whole entry, looked up): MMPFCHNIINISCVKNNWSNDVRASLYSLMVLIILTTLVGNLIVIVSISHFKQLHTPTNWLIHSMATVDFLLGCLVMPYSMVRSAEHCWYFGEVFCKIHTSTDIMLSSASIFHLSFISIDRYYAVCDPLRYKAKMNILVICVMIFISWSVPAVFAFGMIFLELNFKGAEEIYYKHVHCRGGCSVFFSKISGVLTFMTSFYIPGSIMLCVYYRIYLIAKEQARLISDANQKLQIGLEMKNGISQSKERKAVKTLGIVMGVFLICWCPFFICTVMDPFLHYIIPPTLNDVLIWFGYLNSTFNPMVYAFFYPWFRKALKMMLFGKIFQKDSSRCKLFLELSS
#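 System: CHO-derived RD-HGA16 cells with stable Gα16 and human TAAR1 / Times: 17-24 h plating, Fluo-8 75 min 37 °C, 30 min RT / Technique: calcium-sensitive Fluo-8 signal, excitation 470-495, emission 515-575 nm / Measure: % activation relative to PEA EC100 response / Benchmarks: DMSO and PEA EC100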
# V1R ag counter – agonists of human V1a receptor, primary screen, counter-screen for OXTR agonist project, fluorescence, CHO-V1R cells | activation, % at 3 µM | AID 2797, 2010 | Fluo-8 calcium fluorescence, agonist mode; 0% DMSO, 100% 3 nM vasopressin | 320,000 compounds, 0.25% hits;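 active = activation above the mean activation of all tested compounds plus 3 SD, per screening run, cut at about 20% in these data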;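 note: signal is peak over basal fluorescence ratio across a 100 second FLIPR read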
# TAAR1 antagonist – human TAAR1 antagonists, primary screen, Fluo-8 calcium fluorescence, CHO RD-HGA16 cells. Trace amine-associated receptor 1 (Homo sapiens), Q96RJ0. antagonist. 360,000 compounds, 1.5% hits. inhibition, % at 3 µM;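 active = inhibition above a per-plate cutoff, the mean inhibition of test compounds on that plate plus 3 SD, cut at about 49% in these data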;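 note: 0% = DMSO plus EC80 beta-PEA response and 100% = DMSO alone without agonist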
#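 Material: CHO RD-HGA16 cells bearing hTAAR1; compound dosing: one-point dosing, 3 µM nominal final; schedule: dye loading 75 min at 37 °C, then 30 min room temperature; measured by: calcium fluorescence with Fluo-8; control set: vehicle and agonist controls; replication: n of 1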
# OXTR potentiator – human OXTR potentiators, primary screen, fluorescence, CHO-OTR cells, Fluo-8 calcium; Oxytocin receptor (Homo sapiens), P30559; Fluo-8 calcium fluorescence, potentiator mode; 0% = oxytocin EC15, 100% = EC100; activation, % at 3 µM; 320,000 compounds, 0.061% hits;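 active = activation above that plate's cutoff, the mean activation of tested compounds plus 3 SD, cut at about 6.6% in these data, passing the limit was not always enough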;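 note: 100% uses oxytocin at 75 nM as the full agonist control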
#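 System: human OTR in CHO cells / Also added: sub-maximal oxytocin, roughly EC15 / Control set: EC15 oxytocin low, 75 nM oxytocin high / Schedule: 6 min compound pre-incubation at room temperature, 100 s kinetic read / Compound: single-point 3.0 µM / Replication: singlicate / Technique: Fluo-8 calcium dye fluorescence / Read-out basis: % activation of max/min ratio relative to oxytocin controls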
# OXTR agonist – human OXTR agonists, primary screen, fluorescence, CHO-OTR cells, Fluo-8 calcium; Oxytocin receptor (Homo sapiens), P30559; Fluo-8 calcium fluorescence; normalized: DMSO 0%, oxytocin 100%; activation, % at 3 µM; 320,000 compounds, 0.32% hits; AID 2435, 2010;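 active = activation above the mean of all tested compounds plus 3 SD, cutoff set per screening run, cut at about 20% in these data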;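 note: peak over basal fluorescence ratio from a 100 s FLIPR kinetic read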
# TAAR1 ag confirm – human TAAR1 agonists, retest of hits, confirmation, Fluo-8 calcium fluorescence, CHO RD-HGA16 cells; activation, % at 3 µM; scaled: DMSO 0%, maximal phenethylamine 100%; shares compounds with TAAR1 agonist; 2,400 compounds, 82% hits;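 active = activation above a cutoff set at the run's mean compound activation plus 3 SD, cut at about 39% in these data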
# Ga16 nonsel ag – nonselective calcium mobilization agonists, CHO-Ga16 cells, counter-screen for hTAAR1 agonist project, cell-based, fluorescence, CHO-Ga16 parental line; 2,400 compounds, 50% hits; shares compounds with TAAR1 agonist; activation, % at 3 µM; Fluo-8 calcium fluorescence; normalized to maximal ATP response, DMSO zero;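 active = activation above the run cutoff, the mean activation over all tested wells plus 3 SD, cut at about 12% in these data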;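 note: 0% = DMSO wells and 100% = maximal ATP response on the peak over basal ratio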
# TAAR1 desens – TAAR1 desensitization by agonist hits, confirmation, counter-screen for TAAR1 agonist project, cell-based, fluorescence, tachyphylaxis. shares compounds with TAAR1 agonist. AID 651951, 2012. inhibition, % at 3 µM. CHO RD-HGA16 hTAAR1, Fluo-8 calcium, beta-PEA response inhibition. 2,400 compounds, 46% hits;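 active = inhibition above the run cutoff, the mean inhibition of all test compounds plus 3 SD, cut at about 49% in these data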;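 note: beta-PEA stimulus applied at its EC80; loss of beta-PEA calcium signal after compound pretreatment read as receptor desensitization; 0% = DMSO with beta-PEA at EC80 and 100% = DMSO alone without agonist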
# Ga16 antag count – inhibition of ATP-evoked calcium response in CHO-Ga16 cells, counter-screen for TAAR1 agonist project, cell-based, fluorescence. AID 651952, 2012. CHO-Ga16 ATP-induced calcium, Fluo-8 fluorescence. inhibition, % at 3 µM. 2,400 compounds, 39% hits. shares compounds with TAAR1 agonist;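 active = inhibition above the plate's mean compound inhibition plus 3 SD, computed per plate, cut at about 22% in these data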;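 note: 0% = EC80 ATP with DMSO and 100% = DMSO wells without ATP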
# An asterisk follows results filed as active; · = no result given.
SMILES,TAAR1 agonist,V1R ag counter,TAAR1 antagonist,OXTR potentiator,OXTR agonist,TAAR1 ag confirm,Ga16 nonsel ag,TAAR1 desens,Ga16 antag count
CCCc1c(Cc2cccc(F)c2)ncn1CCc1ccccc1OC,50*,·,35,·,·,79*,14*,61*,20
O=C(NCCc1ccccc1)c1ccc2c(c1)OCCCO2,46*,-1,-1,1,0,60*,0,11,2
O=C1Nc2ccccc2/C1=N/c1sc2c(c1C(=O)NCCc1ccccc1)CCCC2,83*,-1,71*,-5,-1,50*,19*,27,22*
OCCNCc1cc(Br)ccc1OCc1ccc(Cl)cc1Cl,56*,·,-7,·,·,79*,49*,51*,41*
Cc1cc(C)c2c(=O)n(CC(=O)Nc3cccc(F)c3)sc2n1,70*,12,72*,-6,8,95*,54*,88*,60*
CC(NC(=O)Nc1cccc(Cl)c1)C(c1cccs1)N1CCCC1 (centres undefined),28,14,-13,-6,6,·,·,·,·
CCOC(=O)[C@]12CCCC=C1N(CCc1ccc(OC)c(OC)c1)C(=O)[C@H](CC(=O)NCCCCc1ccccc1)C2,1,·,5,·,·,·,·,·,·
CC(C)(C)c1ccc(C(=O)NNC(=S)NC(=O)c2cccnc2)cc1,86*,13,35,2,8,49*,47*,38,28*
O=C(CCCC(=O)c1ccccc1)NCCc1ccccc1,47*,0,75*,6,0,50*,15*,90*,14
Cc1ccc(NC(=S)NC(=O)Cc2ccccc2)c(O)c1,66*,·,47,·,·,73*,27*,43,24*
COC(=O)[C@]12C[C@H](CC(=O)NCCc3ccccc3OC)C(=O)N(Cc3ccc4c(c3)OCO4)C1=C[C@H](COCc1ccccc1)O[C@@H]2C,·,·,·,·,·,·,6,·,12
C=CCn1c(O)c(C2=c3ccccc3=NC2=O)c2ccccc21,64*,5,27,0,4,63*,38*,68*,52*
COc1cccc(NC(=O)CN2C(=O)NC(CCc3ccccc3)C2=O)c1 (centres undefined),27,1,-9,3,2,·,·,·,·
CC(C)Cn1c(-c2ccco2)nc2c(c(=O)c3ccccc3n2C)c1=O,16,-2,-5,-3,-2,·,·,·,·
COc1cccc(N=C(N)N)c1,67*,1,53*,-13,0,83*,2,75*,5
C(=NNc1nnn(Cc2ccccc2)n1)c1ccccc1,54*,·,22,·,·,8,2,4,6
OCCNCC(O)Cn1c2ccccc2c2ccccc21 (centres undefined),2,0,-30,-10,1,·,·,·,·
CC(C)n1c(SCC(=O)Nc2ccccc2N2CCOCC2)nc2c1c(=O)n(C)c(=O)n2C,9,1,-1,-4,-1,·,·,·,·
CCCn1c(C(=O)OC)cc2c1ccn2-c1ccc(F)cc1,29,10,-38,3,18,·,·,·,·
CC1CCCN(c2ccc(C(=O)NCc3ccc4c(c3)OCO4)cc2[N+](=O)[O-])C1 (centres undefined),2,-1,-4,-2,-2,·,·,·,·
CC(=O)Nc1ccc(-n2cnnn2)cc1,5,0,8,-4,0,·,·,·,·
COc1cccc(NC(=S)N2CCc3cc(OC)c(OC)cc3C2)c1,2,9,-27,1,0,·,·,·,·
Cc1ccc(NC(=O)COC(=O)c2ccc3c(c2)C(=O)N(CCc2ccccc2)C3=O)c(C)c1,77*,0,14,-5,0,64*,4,18,-2
O=C(c1cc2nc(-c3ccc(F)cc3)cc(C(F)(F)F)n2n1)N1CCCCC1c1cccnc1 (centres undefined),-1,3,19,-6,0,·,·,·,·
O=C(O)/C=C/C(=O)NCCC1=CCCCC1,73*,0,84*,-3,1,95*,0,97*,7
SMILES,TAAR1 agonist,V1R ag counter,TAAR1 antagonist,OXTR potentiator,OXTR agonist,TAAR1 ag confirm,Ga16 nonsel ag,TAAR1 desens,Ga16 antag count
COc1cc(-c2cnc3c(NC=O)cc(-c4ccccc4)cn23)cc(OC)c1OC,-1,·,9,·,·,·,·,·,·
Cc1cc(C)nc(/N=C(\N)Nc2ccc(SC(F)F)cc2)n1,102*,28*,95*,-10,32*,99*,63*,98*,69*
CC(Oc1ccc2c(-c3ccccc3)cc(=O)oc2c1)C(=O)N1CCOCC1 (centres undefined),18,1,-7,3,2,·,·,·,·
CCOC(=O)c1c(C)[nH]c(C(=O)CN2C(=O)NC(C)(c3ccc(C)cc3)C2=O)c1C (centres undefined),97*,20,9,-25,19,102*,50*,58*,33*
COc1ccc(-c2c(-c3ccccc3OC)sc3ccccc23)cc1F,1,·,-11,·,·,·,·,·,·
Cc1cc(C)nc(/N=C(\N)Nc2ccc(OCCC(C)C)cc2)n1,145*,48*,103*,-25,50*,127*,103*,105*,93*
C=CCN1CN(CCc2ccccc2)CNC1=S,55*,-1,5,7,2,81*,15*,46,2
CSCC[C@H](NC(=O)COc1ccc(Cl)cc1)C(=O)N1CCC2(CC1)NCCc1[nH]cnc12,52*,1,3,-8,0,1,0,-4,-5
CSc1ccccc1NC(=S)Nc1ccc(S(N)(=O)=O)cc1,4,0,-13,-3,1,·,·,·,·

# Compound activity as filed in PubChem.
